Here are results for eight compounds from ChEMBL document CHEMBL4033658, “Design and expeditious synthesis of organosilanes as potent antivirals targeting multidrug-resistant influenza A viruses” (Eur J Med Chem, 2017).

The structures appear in SMILES notation.

The test system of data set [1] is MDCK. The data set can be described thus: Cytotoxicity against MDCK cells after 48 hrs by neutral red uptake assay. Conditions: dog. Type of data set: cell-based, Canis lupus familiaris. The essentials:
(§1)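 Serially diluted compound in serum-free DMEM for 48 h at 37 °C, 5% CO2. Neutral red 40 µg/mL for 4 h, absorbance read at 540 nm. CC50 from variable-slope dose-response fit.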

For data set [2], the system named is Influenza A virus. The data set can be described thus: Inhibition of Influenza A virus AM2 proton channel expressed in Xenopus laevis frog oocytes at 100 uM after 2 mins by electrophysiological two-electrode voltage clamp assay. Type of data set: cell-based. Put shortly:
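Two-electrode voltage clamp on oocytes microinjected with RNA for AM2-WT or AM2-S31N. Compound at 100 µM for 2 min at pH 5.5. Read-out is percent inhibition of AM2 current, mean of three independent measurements.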
Background: Two-electrode voltage clamp holds a large cell at a set potential and records current.

Data set [3] in a line: Selectivity index, ratio of CC50 for MDCK cells to EC50 for Influenza A virus A/WSN/33 (H1N1). Conditions: dog, read-out: Ratio CC50/EC50. Type of data set: toxicity.
Data set [4] in a line: Antiviral activity against Influenza A virus A/WSN/33(H1N1) infected in MDCK cells expressing ST6Gal 1 preincubated with virus and cells for 30 mins followed viral infection measured after 2 to 3 days by naphthalene black dye-based plaque reduction assay. Type of data set: functional, cell-based, Influenza A virus (A/WSN/1933(H1N1)). In general terms: Plaques are areas of infected cells; plaque reduction assays count them against a control.

Data set [5] can be described thus: Selectivity index, ratio of CC50 for human A549 cells to EC50 for Influenza A virus A/Denmark/524/2009 (H1N1). Type of data set: toxicity. Conditions: read-out: Ratio CC50/EC50.
A short description of data set [6]: Antiviral activity against Influenza A virus A/Texas/04/2009(H1N1) infected in MDCK cells expressing ST6Gal 1 preincubated with virus and cells for 30 mins followed viral infection measured after 2 to 3 days by naphthalene black dye-based plaque reduction assay. Type of data set: functional, cell-based.
Data set [7] is described as follows: Antiviral activity against Influenza A virus A/California/07/2009(H1N1) infected in MDCK cells expressing ST6Gal 1 preincubated with virus and cells for 30 mins followed viral infection measured after 2 to 3 days by naphthalene black dye-based plaque reduction assay. Type of data set: functional, cell-based.
Data set [8] in a line: Selectivity index, ratio of CC50 for human A549 cells to EC50 for Influenza A virus A/WSN/33(H1N1). Type of data set: toxicity. Conditions: read-out: Ratio CC50/EC50.
A short description of data set [9]: Selectivity index, ratio of CC50 for human A549 cells to EC50 for Influenza A virus A/California/07/2009 (H1N1). Conditions: read-out: Ratio CC50/EC50. Type of data set: toxicity.
For data set [10], the system named is Influenza A virus. In words: Antiviral activity against Influenza A virus A/Denmark/524/2009 (H1N1) infected in MDCK cells expressing ST6Gal 1 preincubated with virus and cells for 30 mins followed viral infection measured after 2 to 3 days by naphthalene black dye-based plaque reduction assay. Type of data set: functional, cell-based.
For data set [11], the system named is Influenza A virus. The data set can be described thus: Antiviral activity against Influenza A virus A/Switzerland/9715293/2013 (H3N2) infected in MDCK cells expressing ST6Gal 1 preincubated with virus and cells for 30 mins followed viral infection measured after 2 to 3 days by naphthalene black dye-based plaque reduction assay. Type of data set: functional, cell-based.

A short description of data set [12]: Selectivity index, ratio of CC50 for human A549 cells to EC50 for Influenza A virus A/Switzerland/9715293/2013 (H3N2). Conditions: read-out: Ratio CC50/EC50. Type of data set: toxicity.
The nature of data set [13]: Antiviral activity against Influenza A virus A/Washington/29/2009(H1N1) infected in MDCK cells expressing ST6Gal 1 preincubated with virus and cells for 30 mins followed viral infection measured after 2 to 3 days by naphthalene black dye-based plaque reduction assay. Type of data set: functional, cell-based. Put shortly: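 Plaque reduction assay in MDCK cells expressing ST6Gal I instead of regular MDCK cells. Virus stocks were grown in MDCK cells with 2 µg/ml N-acetyl trypsin, harvested at 2 days and clarified, then titered by plaque assay on ST6Gal I-expressing MDCK cells.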

The nature of data set [14]: Selectivity index, ratio of CC50 for human A549 cells to EC50 for Influenza A virus A/Denmark/528/2009 (H1N1). Type of data set: toxicity. Conditions: read-out: Ratio CC50/EC50.
The nature of data set [15]: Antiviral activity against Influenza A virus A/Denmark/528/2009(H1N1) infected in MDCK cells expressing ST6Gal 1 preincubated with virus and cells for 30 mins followed viral infection measured after 2 to 3 days by naphthalene black dye-based plaque reduction assay. Type of data set: functional, cell-based.
The nature of data set [16]: Selectivity index, ratio of CC50 for human A549 cells to EC50 for Influenza A virus A/Texas/04/2009 (H1N1). Conditions: read-out: Ratio CC50/EC50. Type of data set: toxicity.
The nature of data set [17]: Selectivity index, ratio of CC50 for human A549 cells to EC50 for Influenza A virus A/Washington/29/2009 (H1N1). Type of data set: toxicity. Conditions: read-out: Ratio CC50/EC50.
The subject of data set [18] is A549. The data set can be described thus: Cytotoxicity against human A549 cells after 48 hrs by neutral red uptake assay. Type of data set: cell-based. Conditions: a549, 48 h. Put shortly:
as §1

In the case of `CC[Si](C)(C)c1ccc(CNC23CC4CC(CC(O)(C4)C2)C3)cc1`, the CC50 in data set [1] came out at 21.8 µM. For the same compound, the inhibition in data set [2] worked out at 18.2%.

Take `C[Si](C)(C)c1ccc(CNC23CC4CC(CC(C4)C2)C3)cc1`: the selectivity ratio in data set [3] stood at 1.7. Moreover, in data set [4], the EC50 came to 4.8 µM. The CC50 in data set [1] was 8 µM. For the same compound, the inhibition in [2] stood at 21.8%.

For `C[Si](C)(C)c1ccc(CNC23CC4CC(CC(O)(C4)C2)C3)cc1`, the selectivity ratio is 122 in data set [5]; 102 in [3]; 183 in data set [8]; 61 in [9]; 105 in [12]; 24.4 in [14]. Further, the selectivity ratio worked out at 122 in data set [16] and 52.3 in data set [17]. In addition, the EC50 was determined as 0.6 µM in data set [6]; 1.2 µM in data set [7]; 0.4 µM in data set [4] (Influenza A virus, MDCK); 0.6 µM in data set [10]; 0.7 µM in data set [11]; 1.4 µM in data set [13]. The same compound gave an EC50 in data set [15] of 3 µM. Moreover, the CC50 in data set [1] was 40.7 µM; in data set [18], 73.2 µM. Besides, in data set [2], the inhibition was found to be 9.5%.

As for `C[Si](C)(c1ccccc1)c1ccc(CNC23CC4CC(CC(O)(C4)C2)C3)cc1`, the selectivity ratio in data set [3] was 2.3. In data set [4], this compound came in with a concentration for a half-maximal effect (EC50) of 5.9 µM. In addition, the CC50 in [1] was found to be 13.3 µM. Also, the inhibition in [2] amounted to 33.6%.

For `C[Si](C)(C)c1ccc(CNC23CC4CC(CC(C4)C2)C3)nc1`, the selectivity ratio in data set [3] turned out to be 3. In addition, in [4], it took 3.4 µM to reach a half-maximal effect (EC50). Also, the midpoint of cytotoxicity in data set [1], the CC50, lay at 10.3 µM. Also, the inhibition in data set [2] turned out to be 5.9%.

`CC(C)[Si](c1ccc(CNC23CC4CC(CC(O)(C4)C2)C3)cc1)(C(C)C)C(C)C`: the EC50 in data set [4] (Influenza A virus, MDCK) is above 10 µM. This compound also had a CC50 in data set [1] of 11.4 µM. Moreover, in [2], the inhibition was 17.8%.

On to `CC(C)(C)c1ccc(CNC23CC4CC(CC(O)(C4)C2)C3)cc1`, for which the selectivity ratio in data set [3] worked out at 12.8. Further, it took 2.5 µM to reach a half-maximal effect in [4] (EC50). The compound also yielded a CC50 in data set [1] of 32 µM. In data set [2], this compound registered an inhibition of 22.3%.

Consider `CC(C)(C)c1ccc(CNC23CC4CC(CC(C4)C2)C3)cc1`, for which, in [3], the selectivity ratio was 3.7. For the same compound, the EC50 in data set [4] turned out to be 3.5 µM. Further, in data set [1], the CC50 was determined as 12.8 µM. In data set [2], this compound registered an inhibition of 9.9%.

What is called CC50 is the concentration at which the toxic effect on the cells reaches its halfway point. Lower therefore signals greater toxicity to the cells. As usually defined, the inhibition is the percentage by which the read-out fell short of the control. A low value points to a weak effect. By EC50 is commonly meant the concentration that produces a half-maximal response. A low value points to greater potency.
